Experimental data of several laboratories.
Lines come from different studies, so protocols differ. pIC50: −log10 of the molar value.
CYP2C19: Cytochrome P450 2C19 (CYP2C19, Homo sapiens, UniProt P33261)

SMILES | target or system | test | test system | setting | measurement | result
NCc1ccc(-c2nn(Cc3ccncc3)c3ccccc23)o1 |  |  | male CD-1 mouse, plasma | intravenous, 5 mg/kg | C0 | 1360 ng/mL
CSc1ccccc1C(=O)NCCn1cc(C(=O)NCc2cccc(C)n2)c(=O)c2cc3c(cc21)OC(F)(F)O3 | CYP2C19 | enzyme activity, inhibitor | human, liver microsomes | 20 min, without NADPH, with preincubation | pIC50 | < 4.00
C[C@H]1Oc2cc(cnc2N)-c2c(nn(C)c2C#N)CN(C)C(=O)c2ccc(F)cc21 |  |  | male Sprague-Dawley rat, plasma | oral, 5 mg/kg, single dose | Tmax | 1.5 h
CCC(CC)COC(=O)[C@H](C)N[P@](=O)(OC[C@H]1O[C@@](C#N)(c2ccc3c(N)ncnn23)[C@H](O)[C@@H]1O)Oc1ccccc1 | A549 | cell growth or viability, resazurin |  | 72 h | CC50 | 25 µM
[N-]=[N+]=N[C@]1(CO)O[C@@H](n2ccc(N)nc2=O)[C@@H](F)[C@@H]1O | A549 | cell growth or viability, ATP luminescence |  | 72 h | CC50 | > 50 µM
CN(CCOc1ccc(CC2SC(=O)NC2=O)cc1)c1ccccn1 (stereo not drawn) | A549 | cell growth or viability, resazurin |  | 72 h | CC50 | 100 µM
CSc1ccccc1C(=O)NCCn1cc(C(=O)NCc2cccc(C)n2)c(=O)c2cc3c(cc21)OCO3 | CYP2C19 | enzyme activity, inhibitor | human, liver microsomes | 20 min, without NADPH, with preincubation | pIC50 | < 4.00
O=c1[nH]cc(F)c(=O)[nH]1 | A549 | cell growth or viability, CCK-8 |  | 50 µM | viability | 27.3%
C=CCn1c(=O)c2cnc(Nc3ccc(N4CCN(C)CC4)cc3)nc2n1-c1ccc2c(n1)[C@@](O)(CC)CC2 |  |  | dog, plasma | intravenous, 3 mg/kg | clearance | 46 mL/min/kg
O=C(CCCCCCC(=O)Nc1ccccc1)NO | CYP2C19 | enzyme activity, inhibitor, fluorescence |  |  | pIC50 | 5.49
OB(O)c1csc2ccccc12 | HFF-1 | cell growth or viability, resazurin |  | 50 µM, 24 h | viability | > 75%
CN(C)C(=O)c1cc2cnc(Nc3ccc(-c4ccc5c(=O)cc(N6CCOCC6)oc5c4)cc3)nc2n1C1CCCC1.Cl |  |  | BALB/c mouse, plasma | intravenous, 2 mg/kg | CL/F | 11.7 mL/min/kg
